Measured values published in ChEMBL document CHEMBL4513216, “Probing the Open Global Health Chemical Diversity Library for Multistage-Active Starting Points for Next-Generation Antimalarials” (ACS Infect Dis, 2020).

Assay: Toxicity liver stage against HepG2, at 10uM
Format: cell-based
Design: test concentration 10 uM, cell line HepG2-A16-CD81EGFP
Conditions: human, HepG2-A16-CD81EGFP cells; read-out: INHIBITION
In short: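 Uninfected HepG2-A16-CD81EGFP cells, 3 × 10^3 per well, 1536-well, plated on prespotted compound at 10 μM final, parasite-free screening media added to match infected plates; puromycin 10 μM positive, DMSO 0.5% negative; run in parallel with 48 h PbLuc assay at 37 °C, 5% CO2; viability by CellTiter-Glo luminescence, normalized to controls.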

Row | SMILES | cytotoxicity at 10 µM [%]
1 | COc1ccc(CN2C[C@@H]3CN(Cc4cccnc4)CCO[C@@H]3C2)cc1 | 10.3
2 | CC(C)OC(=O)CN1N=C(C(=O)N2CCCC2)S(=O)(=O)c2ccccc21 | -2.93
3 | COCCNC(=O)NC1(c2nc(-c3ccncc3)no2)CCCCC1 | -2.46
4 | COc1cc(F)c(CN2CC[C@@](O)(C3CC3)[C@H](C)C2)cc1OC | 0.0489
5 | Cc1ccc(C(C)N(C)Cc2nc3c(cnn3C)c(=O)[nH]2)s1 (configuration not stated) | -4.31
6 | Cn1cc(CN2C[C@H]3CCN(C(=O)c4cscn4)C[C@H]3C2)cn1 | 4.12
7 | COc1c(C2CCCN2Cc2nc(C3CC3)no2)c(C)nn1C (configuration not stated) | -1.79
8 | CC(C(=O)NS(=O)(=O)Cc1cc(-c2ccccc2)no1)C1CC1 (configuration not stated) | -2.72
9 | COCC1N(C(=O)Nc2ccccc2)C2CCC1(O)CC2 (configuration not stated) | 3.15
10 | CCn1ccnc1CN1CCCN(C(=O)Cn2nc(C)cc2C)CC1 | -0.505
11 | CN(C)C(=O)CO[C@H]1CN(Cc2ccccc2)[C@@H]2CCCO[C@H]12 | -8.1
12 | CC(C)N[C@@H]1CO[C@H](CNC(=O)c2ccccc2)[C@H]1O | -5.73
13 | Cc1ccc2cc(C3(O)CCN(C)CC3)ccc2n1 | -0.432
14 | Cc1cc(C)c2nc(CNC3CCCNC3=O)cc(O)c2c1 (configuration not stated) | 5.84
15 | Cc1csc2c(=O)n3c(nc12)CCN(C(=O)c1cccnc1)CC3 | -2.09
16 | COCc1cc(N(C)CCc2c(C)n[nH]c2C)ncn1 | 0.681
17 | c1ccc(-c2cc(CN3CCCCCC3c3ccco3)on2)nc1 (configuration not stated) | -6.19
18 | N#Cc1c(CN2CCCC2Cn2cncn2)cn2ccccc12 (configuration not stated) | -2.49
19 | Cc1nnsc1CN1C[C@@H]2CC[C@H]1CN(Cc1ccc(F)cc1)C2 | -7.44
20 | CC(=O)NC(CC(=O)Nc1nc(C)c(C)s1)c1ccccc1 (configuration not stated) | 3.78
21 | COc1c(C(=O)NC(C)CC(=O)c2cccs2)c(C)nn1C (configuration not stated) | -10.1
22 | CCCC(=O)N1CCCCC1c1nccc(C)n1 (configuration not stated) | -21
23 | Cc1cc(NC(=O)C(C)N2CCN(c3ccc(C#N)cc3F)CC2)no1 (configuration not stated) | 6.16

Row | SMILES | cytotoxicity at 10 µM [%]
24 | COCC1CCN(C(=O)c2cc(O)nc(CC(C)C)c2)CC1 | -2.7
25 | Cc1nc2cc(O)nn2c(C)c1CCC(=O)NCCc1ccccc1 | -6.65
26 | O=C(NC1CCc2ccccc2C1)C1CCN(Cc2ccco2)CC1 (configuration not stated) | -0.339
27 | CN1CC(C(=O)NCCc2ccc3c(c2)OCO3)CC1=O (configuration not stated) | 2.55
28 | CN(C)S(=O)(=O)NCC1OCCc2cn(CC3CCOCC3)nc21 (configuration not stated) | 7.4
29 | CCC(CC)NC(=O)Cn1cc(-c2ccccc2)cn1 | -0.0581
30 | CC(C)c1nccn1C1CCCN(C(=O)c2ccc3[nH]nnc3c2)C1 (configuration not stated) | 1.9
31 | COc1ccc(C)cc1NC(=O)Nc1cnc(O)nc1O | -3.79
32 | CC(C)=CCS(=O)(=O)Cc1noc(CC(C)C)n1 | -4.59
33 | OC(CN1CCN(Cc2ccc(F)cc2)CC1)C1CC1 (configuration not stated) | -23.4
34 | CC(C)C(=O)N1CCC([C@@H]2C[C@H](C(F)F)n3ncnc3N2)CC1 | 6.21
35 | c1cncc(OC[C@@]23CCO[C@@H]2CCN(Cc2cccs2)C3)c1 | 14.6
36 | CCC(C#N)NC(=O)c1sccc1OC (configuration not stated) | 1.88
37 | O=C(Cc1ccsc1)NCCc1ccoc1 | 5.5
38 | CN(CCN1CCOCC1)C(=O)CCc1ccc(C(F)(F)F)cc1 | -1.3
39 | O=C(CC1CCCO1)NCc1ccccc1Cn1cncn1 (configuration not stated) | -2.55
40 | COCCN(C)CC1CCCN1S(=O)(=O)c1cc(C)oc1C (configuration not stated) | 0.729
41 | CC(C)c1cc(NCc2csc(C(C)C)n2)nc(N)n1 | 19.8
42 | Cc1ncsc1CCN(C)C(=O)CCc1nc2cccnc2n1C | -149
43 | Cc1ccc(NC2CCN(C(=O)COc3ccccc3)CC2)nn1 | -3.25
44 | O=C1CC2(CCCNC2)C(=O)N1Cc1ccc(Cl)cc1 (configuration not stated) | -1.57
45 | CC(C)n1c(=O)c2sccc2n(CC(=O)Nc2ccccc2)c1=O | 8.02
46 | Cn1cnnc1-c1ccnc(NCc2ccccc2)c1 | -4.98

Row | SMILES | cytotoxicity at 10 µM [%]
47 | O=C(Cn1cc(I)cn1)N1CCCCCC1 | 8.9
48 | Cc1cn2c(n1)CCC(NS(=O)(=O)c1ccc(C)s1)C2 (configuration not stated) | 12.9
49 | O=C(O)CCc1nc2nccc(C(F)(F)F)n2n1 | -1.36
50 | COCC1CN(Cc2c(C)noc2C)Cc2cn(C)nc21 (configuration not stated) | 13.2
51 | CC(=O)N1[C@H](CN(C)C)C[C@@H]2CN(c3ncc(F)cn3)CC[C@@H]21 | 5.56
52 | CC1(C)CN(Cc2cc(C3CCCCC3)no2)CC[C@]1(C)O | -4.59
53 | CC(C)c1nccn1C1CCCN(C(=O)CCCc2ccccn2)C1 (configuration not stated) | -9.02
54 | O=C(NCC1CCCCC1)N1C[C@@H]2C[C@H](C(=O)N3CCCC3)[C@H](C1)O2 | -2.48
55 | Cc1cnn(C2CCCN(C(=O)c3ccc(N4CCCC4)nc3)C2)c1 (configuration not stated) | -4.77
56 | CSC1=Nc2c(cnn2-c2ccc(C)cc2)C2=NCCCN12 | 10.3
57 | COC(=O)NCC(=O)NCC(C)(C)c1cccc(C(F)(F)F)c1 | -3.36
58 | COCCNC(=O)C1(CCCc2cccnc2)CCCN1C (configuration not stated) | 20.1
59 | CC(=O)N1CCC(Oc2ccc(C#N)cc2)CC1 | -83.4
60 | COc1cccc(-n2c(C)cc(C(=O)NC(C)(C)C(N)=O)c2C)c1 | -2
61 | Cc1cc(C(=O)N2CCc3ncc(CN4CCCC4)n3CC2)no1 | -108
62 | Cc1csc(C(=O)N2CC(S(=O)(=O)C3CCCCC3)C2)c1 | -2.83
63 | CC[C@@H](Cn1ncc2ccccc2c1=O)NC(=O)c1ccco1 | 8.44
64 | CCn1cc(NC(=O)C2CCN(CC(=O)NC(C)(C)CC)CC2)cn1 | -1.01
65 | Cc1cnn(C2CN(CC(=O)NCCc3cccs3)C2)c1 | -3.92
66 | c1ccc(N2CCC(c3ccncc3)CC2)cc1 | 8.45
67 | O=C1CCC2(CCN(Cc3cscn3)CC2)CN1C1CCC(O)CC1 (configuration not stated) | -4.33
68 | COCC(=O)N1CCN(c2ccc(C(=O)OC)cc2)CC1C (configuration not stated) | -14.2
69 | Cc1noc(C)c1CN(C)CC(=O)N1CCc2sccc2C1 | -19.4

Row | SMILES | cytotoxicity at 10 µM [%]
70 | CN(C)C[C@]12COC[C@H]1CN(C(=O)Cc1ccc3c(c1)OCO3)C2 | -9.94
71 | NC(=O)c1c(-c2ccc(Cl)cc2Cl)csc1NC(=O)CCC(=O)O | 8.32
72 | O=C(C1CN(CC2CCOCC2)CC12CCOCC2)N1CCOCC1 (configuration not stated) | 7.49
73 | CC(O)CN(Cc1cccc(C(N)=O)c1)c1ccccc1 (configuration not stated) | 10.1
74 | Cc1cccc(N2CCN(C(=O)C3CC4(CCNCC4)CN3)CC2)n1 (configuration not stated) | -4.27
75 | Cn1ccc2c(-c3cc(N4CCOCC4)ncn3)ccnc21 | 2.64
76 | CC(C1CCN(Cc2c(Cl)ccc(O)c2Cl)CC1)N1CCN(C)CC1 (configuration not stated) | -12
77 | Cc1cccc(CN2Cc3[nH]nc(COc4cccnc4)c3C2)n1 | 0.288
78 | Cn1nc(C(=O)NCc2ccc(F)cc2)c2c1CCS(=O)(=O)C2 | 8.02
79 | CCn1c(C)nnc1SCCNC(=O)c1cccc2ccnn12 | -54.6
80 | Cc1nc(C)c(CC(=O)NCc2ccc(F)cc2F)s1 | -91.9
81 | CC(C)CCc1n[nH]c(C(=O)O)c1I | -1.93
82 | Cc1noc(C)c1C(=O)N1C[C@@H]2COC[C@]2(COc2ccccn2)C1 | 2.47
83 | Cc1cnn(C2CCCN(C(=O)c3cccc4c3OCO4)C2)c1 (configuration not stated) | -2.23
84 | CCS(=O)(=O)NCC1CCN(c2cnccn2)CC1 | 10.3
85 | COc1ccc(-n2ccc(C(=O)N(CCN(C)C)C(C)C)n2)cc1 | -3.29
86 | Cc1nc[nH]c1CNCc1cccnc1N(C)C1CCCCC1 | 5.32
87 | CN1CCN(Cc2c(Cl)ccc(O)c2Cl)CC1C(=O)O (configuration not stated) | 9.46
88 | CCN1CCC(CC(=O)N(C)C(C)c2cncs2)CC1 (configuration not stated) | 6.05
89 | COC(=O)c1cccc(C(=O)N2CCN(c3ccc(OC)cc3)CC2)n1 | -7.12
90 | O=S(=O)(NC[C@H]1OC[C@@H](NCc2cccs2)[C@@H]1O)c1ccccc1 | 3.98
91 | CCn1c(CNC(=O)Nc2nc(C)c(C)o2)nc2ccccc21 | -5.3
92 | CCOCC1CN(CCOc2ccc(Cl)cc2)Cc2c1cnn2C (configuration not stated) | -109

Row | SMILES | cytotoxicity at 10 µM [%]
93 | COc1ccc(CCN2CCCC2Cn2nc(C)nc2C)cc1 (configuration not stated) | -7.16
94 | CC[C@H](C)[C@@H](CO)NC(C)Cc1ccc(C)cc1 (some centres not stated) | -4.48
95 | CCCC(=O)N(CCCN1CCOCC1)c1nc2c(C)ccc(Cl)c2s1 | -10.2
96 | Cc1ccc(Nc2nccc(C3CCN(CC(N)=O)C3)n2)nc1 (configuration not stated) | -16.7
97 | CC(CNC(=O)c1ccc(Cl)cc1F)N1CCCC1 (configuration not stated) | -3.85
98 | CS(=O)(=O)N1CCN(C(=O)CCn2cccn2)CC1 | -8.39
99 | COc1ccc(F)cc1C(C)NC(=O)Nc1nncs1 (configuration not stated) | 12.4
100 | Cn1cc(NC(=O)c2cc3c(s2)CCCC3)cn1 | -2.17
101 | COCCNS(=O)(=O)c1ccc(Cl)c(C(=O)N(C)Cc2sccc2C)c1 | -7.53
102 | Cc1cc(C2CCCN(C(=O)c3cnn(C)c3)C2)ccn1 (configuration not stated) | -2.83
103 | O=C(NCCc1ccccn1)NC1CCN(c2ncccn2)CC1 | -16.3
104 | CC1CCN(Cc2c(C(C)C)[nH]c3ncccc23)CC1 | -6.43
105 | CC(C)Cc1ncc2c(n1)CN(c1cc(NC3CC3)nc(N)n1)C2 | -5.82
106 | c1cnnc(N2CCCC(NCc3cccc4c3OCO4)C2)c1 (configuration not stated) | 2.97
107 | Cc1cc(C)nc(N2CCC(c3noc(C)n3)CC2)n1 | -9.08
108 | CC(NC(=O)c1ccc(Cl)cc1)c1nnc(SCC(=O)O)n1C (configuration not stated) | -9.35
109 | CC(Nc1nc(-c2ccccc2)nc2c1CCNCC2)c1cccnc1 (configuration not stated) | -0.587
110 | O=S(=O)(c1ccccc1)N1CCC[C@]2(C[C@H](OCC3CC3)CO2)C1 | -75.9
111 | CSc1ncc(C(=O)N(C)C(C)Cc2ccccn2)cn1 (configuration not stated) | 15.9
112 | COc1cccc(-c2ncc3c(n2)N(C)CCN(CCN(C)C)C3=O)c1 | -12.2
